Results from different studies.
Sample: plasma

SMILES	test system	setting	half-life [h]
CC(C)n1cc(C#N)c2cc(-n3cc(C(=O)O)cn3)ccc21	human	oral, 10 mg, single dose, fasted, healthy volunteers	5.1
COc1cc(C(=O)NC2CCN(C)CC2)c(F)cc1Nc1ncc(C(F)(F)F)c(Oc2cccc3c2C(=O)N(C)C3)n1	human	oral, 300 mg, multiple doses, once daily, patients	21.6
CCNCCCNC/C=C\CNCCCNCC	human	intravenous, 150 mg, patients, infusion	0.2
C[C@@H](Nc1cc(F)cc(F)c1)c1cc(C(=O)N(C)C)cc2c(=O)cc(N3CCOCC3)oc12	human	oral, 120 mg, patients	4.62
CC(C)(Sc1ccncc1-c1ccc(C#N)c2ccccc12)C(=O)O	male human	oral, 20 mg, single dose, fasted, healthy volunteers	10.9
COc1ccc([C@@H]2CN(C(=O)[C@@H](O)CO)C[C@@]2(C)[C@@H](C)O)cc1OC1CN(c2ccc(C)cn2)C1	human	oral, 0.1 mg, single dose, healthy volunteers	9.74
NS(=O)(=O)NCCNc1nonc1C(=NO)Nc1ccc(F)c(Br)c1	human	oral, 100 mg, multiple doses, twice daily, steady state, patients	3.3
c1cnc2ccc(Nc3nc(NC4CC4)c4nc[nH]c4n3)cc2c1	human	oral, 200 mg/m², patients	2.1
CO[C@@H]1[C@H](OC(=O)N2CC(CCN3CCOCC3)C2)CC[C@]2(CO2)[C@H]1[C@@]1(C)O[C@@H]1CC=C(C)C	human	subcutaneous, 1.2 mg, single dose, healthy volunteers	0.72
CO[C@H]1CC[C@H](N2C(=O)CNc3ncc(-c4ccc(C(C)(C)O)nc4)nc32)CC1	human	oral, 30 mg, patients	5.57
Cn1cc(-c2ccc(S(=O)(=O)[C@@H]3C[C@@H](C(=O)NC4(C#N)CC4)N(C(=O)C4(C(F)(F)F)CC4)C3)c(C(F)(F)F)c2)cn1	human	oral, 3 mg, single dose, fasted, healthy volunteers	5.69
CC(C)(O)c1ccccc1-c1ccc2[nH]c(/C=C/c3ccc(C(F)(F)F)cc3)nc2c1	male human	oral, 120 mg, single dose, fasted, healthy volunteers	63
COCCOc1cnc2ccn([C@H](C)c3nnc4c(F)cc(-c5cnn(C)c5)cn34)c(=O)c2c1	human	oral, 200 mg, multiple doses, once daily, patients	8.3
